The subject of assay [1] is SK-MEL-5 viability, ATP luminescence (CellTiter-Glo), 24 h. The assay is described as follows: ATP-based cytotoxicity in parental melanoma cells – cell-based, CellTiter-Glo, dry powder samples, set 2, orthogonal assay for MITF inhibitor project, dose response (AID 624289). An outline of the steps:
(§1)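 system = SK-MEL-5 human melanoma cells, parental line of primary-screen reporter | input = 3000 SK-MEL-5 cells per well | buffer or medium = phenol red-free growth medium | dosing = pinned compound dose series | times = 24 h compound treatment at 37 °C, 5 min read delay | signal = ATP luminescence, CellTiter-Glo | measure = cell viability inferred from cellular ATP level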
(ATP-based viability assays read luminescence as a measure of living cells.)

Assay in assay [2]: as above
Conditions: SK-MEL-5 viability, ATP luminescence (CellTiter-Glo), 24 h; at 35 µM (top of the series). An outline of the steps:
as §1

Several values for one entry are separate records, joined by “and”; a condition that tells them apart may be missing. Equal entries are not always repeated. Activity calls are given as the source filed them.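 Rule for the calls: active = compounds lowering cell ATP signal with a fitted AC50 no higher than twice the top tested dose; inconclusive = flat curve with 30 to 70% signal loss, or poor fit; inactive = the rest.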 Bounds are passed on as bounds.

45 molecules from PubChem BioAssay AID624289 (Broad Institute, 2012) can be followed below.

In general, AC50 refers to the concentration giving half of the maximal activity seen. Turning to `CC(=O)N(C)C1=C(N2CCN(C)CC2)C(=O)c2ccccc2C1=O`, the AC50 in assay [1] was 3.16 µM.

Take `COc1ccc(C2=C(NC(=O)c3ccccc3Cl)C(=O)c3ccccc3C2=O)cc1`: the concentration at half-maximal activity (AC50) in assay [1] was 17.1 µM.

Turning to `COc1ccc(C2=C(NC(=O)c3cccc(OC)c3)C(=O)c3ccccc3C2=O)cc1`, in assay [1], the half-maximal activity concentration (AC50) is 24.4 µM.

Turning to `O=C(CNc1cccc2ccccc12)N/N=C/c1ccc([N+](=O)[O-])o1`, in assay [1], the concentration at half-maximal activity (AC50) was 19.8 µM.

`CCN1CCN(C2=C(NS(=O)(=O)c3ccc(Br)cc3)C(=O)c3ccccc3C2=O)CC1`: the half-maximal activity concentration (AC50) in assay [1] is 25.4 µM.

As for `O=C(NC1=C(c2ccccc2)C(=O)c2ccccc2C1=O)c1ccco1`, in assay [1], the AC50 was 20.4 µM.

Regarding `O=C1C(NS(=O)(=O)c2ccc(Br)cc2)=C(c2ccccc2)C(=O)c2ccccc21`, in assay [1], the AC50 was 30.9 µM.

Regarding `CCN(CC)CCCNC1=C(N(C)C(C)=O)C(=O)c2ccccc2C1=O`, in assay [1], the concentration at half-maximal activity (AC50) is 3.19 µM.

Regarding `CCN1CCN(C2=C(NS(=O)(=O)c3cccs3)C(=O)c3ccccc3C2=O)CC1`, the AC50 in assay [1] is 19.2 µM.

Turning to `C=CCNC1=C(NS(=O)(=O)c2ccc(Br)cc2)C(=O)c2ccccc2C1=O`, the AC50 in assay [1] is 24.4 µM.

On to `NC1=C(c2ccccc2)C(=O)c2ccccc2C1=O`, for which the half-maximal activity concentration (AC50) in assay [1] is 28.5 µM.

For `O=C(NC1=C(Cl)C(=O)c2ccccc2C1=O)c1ccccc1`, the concentration at half-maximal activity (AC50) in assay [1] was 4.73 µM.

Take `COc1ccc(C2=C(NC(=O)c3ccccc3OC)C(=O)c3ccccc3C2=O)cc1`: the AC50 in assay [1] was > 70 µM (inactive).

Regarding `O=C1C(NS(=O)(=O)c2ccc(Br)cc2)=C(N2CCSCC2)C(=O)c2ccccc21`, in assay [1], the half-maximal activity concentration (AC50) was 32.5 µM.

Consider `C=CCNC1=C(NS(=O)(=O)c2cccs2)C(=O)c2ccccc2C1=O`, for which the concentration at half-maximal activity (AC50) in assay [1] was 24.4 µM.

Turning to `CCN1CCN(C2=C(NC(=O)c3ccc(Br)cc3)C(=O)c3ccccc3C2=O)CC1`, in assay [1], the AC50 is 3.7 µM.

As for `C=C1C(=O)OC2C1CC/C(C)=C\CCC1(C)OC21` (stereo not given), in assay [1], the AC50 is > 70 µM (inactive).

Regarding `Cc1nc2ccccc2n1/N=C/c1ccc([N+](=O)[O-])s1`, the half-maximal activity concentration (AC50) in assay [1] was 6.5 µM.

On to `O=C1C(Nc2ccccc2)=C(N2CCOCC2)C(=O)c2ccccc21`, for which the half-maximal activity concentration (AC50) in assay [1] is 29.3 µM and 24.5 µM.

For `O=C(NC1=C(c2ccc(OC(F)(F)F)cc2)C(=O)c2ccccc2C1=O)c1ccccc1`, the half-maximal activity concentration (AC50) in assay [1] was 24.3 µM.

With `COc1ccc(C2=C(NC(=O)c3ccc(Cl)cc3)C(=O)c3ccccc3C2=O)cc1`, the AC50 in assay [1] was 25.2 µM.

For the molecule `CN1CCN(C2=C(NS(=O)(=O)c3ccc(Br)s3)C(=O)c3ccccc3C2=O)CC1`, the AC50 in assay [1] was 13.9 µM.

Turning to `CCN1CCN(C2=C(N(C)C(C)=O)C(=O)c3ccccc3C2=O)CC1`, in assay [1], the AC50 is 3.29 µM.

For the molecule `NC1=CC(=O)c2ccccc2C1=O`, the AC50 in assay [1] is 7.35 µM.

Turning to `O=C1C(Nc2ccccc2)=C(N2CCN(c3ccccc3)CC2)C(=O)c2ccccc21`, in assay [1], the AC50 is > 70 µM (inactive).

Turning to `C=CCNC1=C(N2CCCCC2)C(=O)c2ccccc2C1=O`, the AC50 in assay [1] was 2.66 µM.

For the molecule `C=CCNC1=C(NCC=C)C(=O)c2ccccc2C1=O`, the activity change, negative = inhibition in assay [2] was -6.6% (inactive).

As to `C=CCNC1=C(NCCCN(CC)CC)C(=O)c2ccccc2C1=O`, in assay [1], the AC50 was 11.5 µM.

In the case of `COC1=C(NS(=O)(=O)c2ccccc2)C(=O)c2ccccc2C1=O`, the AC50 in assay [1] was 7.28 µM.

Turning to `C=CCNC1=C(N2CCN(CC)CC2)C(=O)c2ccccc2C1=O`, the AC50 in assay [1] was 20.1 µM.

Take `O=C1C(NS(=O)(=O)c2ccc(Br)s2)=C(N2CCOCC2)C(=O)c2ccccc21`: the half-maximal activity concentration (AC50) in assay [1] was 23.2 µM.

Consider `O=C(NC1=C(N2CCSCC2)C(=O)c2ccccc2C1=O)c1ccccc1`, for which the AC50 in assay [1] is 13.2 µM.

As to `CN1CCN(C2=C(NC(=O)c3ccc(Br)cc3)C(=O)c3ccccc3C2=O)CC1`, in assay [1], the concentration at half-maximal activity (AC50) is 3.05 µM.

For the molecule `COc1ccc(C2=C(NC(=O)c3cccc(Cl)c3)C(=O)c3ccccc3C2=O)cc1`, the concentration at half-maximal activity (AC50) in assay [1] was 23.1 µM.

In the case of `COc1ccc(C2=C(NC(C)=O)C(=O)c3ccccc3C2=O)cc1`, the half-maximal activity concentration (AC50) in assay [1] is 11.7 µM.

With `CC(=O)NC1=C(c2cccc(Cl)c2)C(=O)c2ccccc2C1=O`, the AC50 in assay [1] is 11.5 µM.

For `CN1CCN(C2=C(NS(=O)(=O)c3ccc(Br)cc3)C(=O)c3ccccc3C2=O)CC1`, the AC50 in assay [1] is > 70 µM (inactive).

As for `CN1CCN(C2=C(Nc3ccccc3)C(=O)c3ccccc3C2=O)CC1`, the AC50 in assay [1] was 14.1 µM.

For the molecule `O=C(NC1=C(N2CCOCC2)C(=O)c2ccccc2C1=O)c1ccc(Br)cc1`, in assay [1], the AC50 is 15.9 µM.

With `COc1ccc(C(=O)NC2=C(c3ccccc3)C(=O)c3ccccc3C2=O)cc1`, in assay [1], the concentration at half-maximal activity (AC50) was 21.5 µM.

Consider `CCN1CCN(C2=C(Nc3ccccc3)C(=O)c3ccccc3C2=O)CC1`, for which the concentration at half-maximal activity (AC50) in assay [1] is 14.2 µM.

Turning to `O=C1C(NS(=O)(=O)c2ccc(Br)s2)=C(N2CCCCC2)C(=O)c2ccccc21`, the AC50 in assay [1] was 28.9 µM.

Consider `O=C1C(NS(=O)(=O)c2cccs2)=C(N2CCOCC2)C(=O)c2ccccc21`, for which the AC50 in assay [1] is 21.1 µM.

As for `COc1ccc(C2=C(NC(=O)c3ccc4ccccc4c3)C(=O)c3ccccc3C2=O)cc1`, the AC50 in assay [1] was > 70 µM (inactive).

For `O=C(NC1=C(c2ccc(Oc3ccccc3)cc2)C(=O)c2ccccc2C1=O)c1ccccc1`, the AC50 in assay [1] is > 70 µM (inactive).
